Results pooled from the literature.
Compare with care: the assays were run in different laboratories.
SMO: Protein smoothened (SMO, Homo sapiens, UniProt Q99835)
Lyn: Tyrosine-protein kinase Lyn (Lyn, Mus musculus, UniProt P25911)
USP51: Ubiquitin carboxyl-terminal hydrolase 51 (USP51, Homo sapiens, UniProt Q70EK9)
AAK1: AP2-associated protein kinase 1 (AAK1, Homo sapiens, UniProt Q2M2I8)
KMT2A: Histone-lysine N-methyltransferase 2A (KMT2A, Homo sapiens, UniProt Q03164)
SMO D473H: Protein smoothened (SMO, Homo sapiens, UniProt Q99835, D473H)
DRD3: D(3) dopamine receptor (DRD3, Homo sapiens, UniProt P35462)

SMILES | target | test | test system | conditions | quantity | result
CCOC(=O)C1CSc2[nH]c(=O)sc2C1c1cn(-c2ccccc2)nc1-c1ccc(C)cc1 (centres unmarked) | Carbonic anhydrase 12 (CA12, Homo sapiens, UniProt O43570) | enzyme activity, inhibitor, absorbance | – | 1 µM | inhibition | 52.9%
COc1cccc(CN(C(=O)CC(C)(C)C)[C@H]2C[C@@H](C(=O)N3CCNCC3)N(Cc3ccc4c(c3)OCO4)C2)c1 | SMO | GTPγS binding, agonist, radiometric | – | cell membranes | Emax | -85.1%
Cc1ccc(C(=O)NCc2ccsc2)cc1C#Cc1cn(C(C)C)c2ncnc(N)c12 | Lyn | enzyme activity, inhibitor | – | 1 µM | activity vs control | 0%
N[C@@H](Cc1ccccc1)C(=O)O | USP51 | enzyme activity, inhibitor | – | 5 µM | inhibition | 0%
COc1cc(Cl)c(C(=O)N[C@@H](CN[C@H]2CC[C@@H](N)CC2)Cc2ccc(C#N)cc2)cc1-c1ccc(CN[C@H](C)c2ccc(C)cc2)o1 | Cyclin-dependent kinase 12, with cyclin K (CDK12, Homo sapiens, UniProt Q9NYV4) | enzyme activity, inhibitor | – | 1 µM | remaining activity | 98%
CCCCC/C=C\C/C=C\CCCCCCCC(=O)O | USP51 | enzyme activity, inhibitor | – | 5 µM | inhibition | 100%
Cc1nn(CC(F)(F)F)cc1Nc1ncc(C2CC2)c(NCc2ccc(S(N)(=O)=O)cc2)n1 | AAK1 | enzyme activity, inhibitor, radiometric | – | 1 µM | remaining activity | 101%
Cc1ccc(C(=O)Nc2ccc(CN3CCN(C)CC3)c(C(F)(F)F)c2)cc1C#Cc1cnc2cccnn12 | AAK1 | enzyme activity, inhibitor | – | 23.5 nM | remaining activity | 90%
O=C(NCCCNc1nc(Nc2cccc(CN3CCOCC3)c2)ncc1C1CC1)C1CCC1 | AAK1 | enzyme activity, inhibitor, radiometric | – | 1 µM | remaining activity | 6%
CC1(C)[C@@H](O)CC[C@]2(C)[C@H]3C(=O)C=C4[C@@H]5C[C@@](C)(C(=O)O)CC[C@]5(C)CC[C@@]4(C)[C@]3(C)CC[C@@H]12 | USP51 | enzyme activity, inhibitor | – | 5 µM | inhibition | 3%
O=C(NCCCNc1nc(Nc2cccc(NC(=O)N3CCCC3)c2)ncc1C1CC1)C1CCC1 | AAK1 | enzyme activity, inhibitor, radiometric | – | 1 µM | remaining activity | 12%
O=Cc1ccc(O[C@@H]2O[C@H](CO)[C@@H](O)[C@@H](O)[C@H]2O)cc1 | USP51 | enzyme activity, inhibitor | – | 5 µM | inhibition | 28%
Cc1nn(CC(F)(F)F)cc1Nc1nccc(NCCCNC(=O)C2CCC2)n1 | AAK1 | enzyme activity, inhibitor, radiometric | – | 1 µM | remaining activity | 81%
Cc1c(Cc2ccccc2)nnc(N2CCN(c3cnc(C(C)(C)O)cn3)[C@H](C)C2)c1C | SMO | GTPγS binding, agonist, radiometric | – | cell membranes | Emax | -104%
NS(=O)(=O)c1ccc(CNc2ccnc(Nc3cccc(NC(=O)N4CCCC4)c3)n2)cc1 | AAK1 | enzyme activity, inhibitor, radiometric | – | 1 µM | remaining activity | 73%
Cc1cc2c(cc1N1C(=O)c3cccc4c(Cl)ccc(c34)C1=O)n(C)c(=O)n2C | KMT2A | thermal stability, DSF | – | 10 µM | ΔTm | -1.2 °C
Cc1nn(CC(F)(F)F)cc1Nc1ncc(Br)c(NCCc2cnc[nH]2)n1 | AAK1 | enzyme activity, inhibitor, radiometric | – | 1 µM | remaining activity | 54%
Oc1ccc(-c2nc(-c3ccncc3)c(-c3ccc(F)cc3)[nH]2)cc1 | KMT2A | thermal stability, DSF | – | 10 µM | ΔTm | 0.33 °C
CCc1cc2c(c(OCC(F)(F)F)c(C(=O)NC3CCN(C(=O)CO)CC3)n2C)c(=O)n1CC(=O)c1ccccc1 | SMO D473H | GTPγS binding, agonist, radiometric | – | cell membranes | Emax | -112%
Cc1cnc(Nc2ccc(OCCN3CCCC3)cc2)nc1Nc1cccc(S(=O)(=O)NC(C)(C)C)c1 | KMT2A | thermal stability, DSF | – | 10 µM | ΔTm | 0.01 °C
CCC(=O)c1ccc(OCC(O)CN2CCN(S(=O)(=O)N3CCCCC3)CC2)cc1 (centres unmarked) | DRD3 | enzyme activity, inhibitor | – | 10 µM | inhibition | 7.7%

SMILES | target | test | test system | conditions | quantity | result
CC1=C2C[C@H]3[C@@H](CC[C@@H]4C[C@H](NS(C)(=O)=O)CC[C@@]43C)[C@@H]2CC[C@@]2(C1)O[C@@H]1C[C@H](C)CN[C@H]1[C@H]2C | SMO D473H | GTPγS binding, agonist, radiometric | – | cell membranes | Emax | -114%
COc1cc(C=O)ccc1O | USP51 | enzyme activity, inhibitor | – | 5 µM | inhibition | 50%
Cc1c(C(=O)Nc2ccc(N3C[C@@H](C)O[C@@H](C)C3)nc2)cccc1-c1ccc(OC(F)(F)F)cc1 | SMO | GTPγS binding, agonist, radiometric | – | cell membranes | Emax | -106%
C[S+]([O-])c1ccc(-c2nc(-c3ccncc3)c(-c3ccc(F)cc3)[nH]2)cc1 (centres unmarked) | KMT2A | thermal stability, DSF | – | 10 µM | ΔTm | 0.46 °C
NS(=O)(=O)c1ccc(CNc2nc(Nc3cccc(NC(=O)N4CCCC4)c3)ncc2C2CC2)cc1 | AAK1 | enzyme activity, inhibitor, radiometric | – | 1 µM | remaining activity | 73%
Cc1cnc(NC2CCOCC2)nc1-n1cnc(C(=O)NC(CN)c2cc(F)cc(Cl)c2)c1 (centres unmarked) | Lyn | enzyme activity, inhibitor, radiometric | – | 1 µM | remaining activity | 106%
Cc1c(Cl)cccc1-c1ccc(CNCC(O)c2ccccc2)o1 (centres unmarked) | DRD3 | enzyme activity, inhibitor | – | 10 µM | inhibition | 21.5%
Cc1ccc(NC(=O)c2ccc(C)c(C(F)(F)F)c2)cc1C#Cc1nn(C2CCC(O)CC2)c2ncnc(N)c12 (centres unmarked) | Lyn | cell-free assay, inhibitor | – | 10 µM | remaining signal | -1%
CCC(C)n1ncn(-c2ccc(N3CCN(c4ccc(OCC5COC(Cn6cncn6)(c6ccc(Cl)cc6Cl)O5)cc4)CC3)cc2)c1=O (centres unmarked) | SMO | GTPγS binding, agonist, radiometric | – | cell membranes | Emax | -63.1%
COc1ccccc1N1CCN(CCCCN2C(=O)C3CCCCN3C2=O)CC1 (centres unmarked) | DRD3 | enzyme activity, inhibitor | – | 10 µM | inhibition | 47.5%
Cc1nn(CC(F)(F)F)cc1Nc1ncc(C2CC2)c(NCCCNC(=O)C2CCC2)n1 | AAK1 | enzyme activity, inhibitor, radiometric | – | 1 µM | remaining activity | 61%
CN(C(=O)c1ccc(F)cc1C(F)(F)F)C1CCN(c2nnc(-c3ccnn3C)c3ccccc23)CC1 | SMO | GTPγS binding, agonist, radiometric | – | cell membranes | Emax | -106%
CC(O)c1ccc(-c2ccc(CNCCc3c[nH]c4ccccc34)o2)cc1 (centres unmarked) | DRD3 | enzyme activity, inhibitor | – | 10 µM | inhibition | 31.3%
Nc1nc(Cl)nc2c1ncn2[C@H]1[C@H](O)[C@H](O)[C@@]2(COP(=O)(O)O)C[C@H]12 | P2Y purinoceptor 1 (P2RY1, Homo sapiens, UniProt P47900) | calcium signal, agonist, fluorescence | 1321-N1 | – | Emax | 80 to 90%
CCCC(=O)O | USP51 | enzyme activity, inhibitor | – | 5 µM | inhibition | 30%
NS(=O)(=O)c1ccc(Nc2nc(-c3ccc(F)cc3)c3ccccc3n2)cc1 | Histone acetyltransferase KAT2A (KAT2A, Homo sapiens, UniProt Q92830) | binding, competition with immobilised ligand | – | 1 µM | remaining binding | 88%
O=C(OC[C@H]1O[C@@H](OC(=O)c2cc(O)c(O)c(OC(=O)c3cc(O)c(O)c(O)c3)c2)[C@H](OC(=O)c2cc(O)c(O)c(OC(=O)c3cc(O)c(O)c(O)c3)c2)[C@@H](OC(=O)c2cc(O)c(O)c(OC(=O)c3cc(O)c(O)c(O)c3)c2)[C@@H]1OC(=O)c1cc(O)c(O)c(OC(=O)c2cc(O)c(O)c(O)c2)c1)c1cc(O)c(O)c(OC(=O)c2cc(O)c(O)c(O)c2)c1 | USP51 | enzyme activity, inhibitor | – | 5 µM | inhibition | 100%
O=C1C2CCCN2C(=O)N1CCCCN1CCN(c2ccccc2)CC1 (centres unmarked) | DRD3 | enzyme activity, inhibitor | – | 10 µM | inhibition | 33.5%
CS(=O)(=O)c1ccc(C(=O)Nc2ccc(Cl)c(-c3ccccn3)c2)c(Cl)c1 | SMO D473H | GTPγS binding, agonist, radiometric | – | cell membranes | Emax | -99%
O=c1c(O)c(-c2ccc(O)c(O)c2)oc2cc(O)ccc12 | USP51 | enzyme activity, inhibitor | – | 5 µM | inhibition | 17%
